Assay results: ChEMBL document CHEMBL4765342, “Substituted benzothiophene and benzofuran derivatives as a novel class of bone morphogenetic Protein-2 upregulators: Synthesis, anti-osteoporosis efficacies in ovariectomized rats and a zebrafish model, and ADME properties” (Eur J Med Chem, 2020)

Assays:
Cytochrome P450 1A2 = target: T1, Cytochrome P450 1A2 (Homo sapiens, UniProt P05177); experiment: Inhibition of CYP1A2 in human liver microsomes using phenacetin as substrate incubated for 5 mins followed by NADPH addition and measured after 20 mins by LC-MS/MS analysis; assay type: ADME
T1 sequence (P05177 whole entry): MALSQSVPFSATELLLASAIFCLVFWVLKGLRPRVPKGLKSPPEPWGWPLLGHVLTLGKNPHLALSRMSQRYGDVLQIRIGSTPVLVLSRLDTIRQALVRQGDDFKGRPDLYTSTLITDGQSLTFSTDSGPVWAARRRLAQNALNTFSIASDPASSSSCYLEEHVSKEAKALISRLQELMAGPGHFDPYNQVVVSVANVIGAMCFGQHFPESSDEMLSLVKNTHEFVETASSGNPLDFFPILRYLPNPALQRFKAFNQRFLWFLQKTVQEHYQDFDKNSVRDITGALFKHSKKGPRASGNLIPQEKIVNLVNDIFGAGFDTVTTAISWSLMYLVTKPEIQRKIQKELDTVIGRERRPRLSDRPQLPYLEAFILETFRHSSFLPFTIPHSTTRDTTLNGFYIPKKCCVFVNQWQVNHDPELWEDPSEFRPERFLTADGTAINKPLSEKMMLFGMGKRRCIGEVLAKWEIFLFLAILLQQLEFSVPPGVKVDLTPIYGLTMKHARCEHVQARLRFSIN
In short: (§1)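 Human liver microsomes at 0.2 mg/mL mixed with probe substrates, preincubated 5 min at 37 °C. Reaction started with NADPH and run 20 min at 37 °C in a shaking bath. Quenched, held at -20 °C for 1 h, centrifuged, and the supernatant analysed by LC/MS/MS. Assay validated with specific inhibitors for each isoform.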

[1] = AUC (0 to t) in Sprague-Dawley rat at 10 mg/kg, po by LC-MS/MS analysis; assay type: ADME, organism-based; design: dose 10 mg/kg; details: in vivo
[2] = Toxicity in BALB/c mouse assessed as gait disturbance at 50 to 100 mg/kg, ig administered for 14 days; assay type: organism-based; details: in vivo, po, 336 h, dose 50-100 mg/kg, time 14 day
In short: (§2)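 BALB/c mice, 10 per group, gavaged daily for 14 days at 50 or 100 mg/kg; blank control group included. Hair, behaviour and neurological signs (fremitus, convulsion, spasm, gait disturbance) were observed. At day 14, mice were weighed and given routine blood tests and serum biochemistry (ALT, AST, urea, creatinine; n = 10). Liver and kidney were examined on paraffin-embedded histology sections.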

Cytochrome P450 3A4 = Cytochrome P450 3A4 (Homo sapiens, UniProt P08684); experiment: Inhibition of CYP3A4 in human liver microsomes using midazolam as substrate incubated for 5 mins followed by NADPH addition and measured after 20 mins by LC-MS/MS analysis; assay type: ADME; in short: as §1
Cytochrome P450 3A4, sequence (P08684 whole entry): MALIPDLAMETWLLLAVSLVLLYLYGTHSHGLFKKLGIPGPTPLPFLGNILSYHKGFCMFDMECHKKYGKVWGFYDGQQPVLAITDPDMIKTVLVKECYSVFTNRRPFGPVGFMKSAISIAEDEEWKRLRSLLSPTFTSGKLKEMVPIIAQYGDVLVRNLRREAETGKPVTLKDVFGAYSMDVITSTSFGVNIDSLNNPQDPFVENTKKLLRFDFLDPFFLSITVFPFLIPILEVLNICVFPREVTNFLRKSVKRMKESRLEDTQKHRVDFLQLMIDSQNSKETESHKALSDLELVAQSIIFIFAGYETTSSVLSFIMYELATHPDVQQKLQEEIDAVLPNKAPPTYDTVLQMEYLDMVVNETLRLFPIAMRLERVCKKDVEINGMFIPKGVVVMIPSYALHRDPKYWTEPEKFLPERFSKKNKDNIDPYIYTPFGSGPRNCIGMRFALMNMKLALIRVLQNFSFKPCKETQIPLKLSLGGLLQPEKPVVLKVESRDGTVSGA

[3] = Renal toxicity in BALB/c mouse assessed as effect on serum urea level at 50 to 100 mg/kg, ig administered for 14 days; assay type: organism-based; details: in vivo, po, 336 h, dose 50-100 mg/kg, time 14 day; in short: as §2
[4] = Toxicity in BALB/c mouse assessed as effect on body weight at 50 to 100 mg/kg, ig administered for 14 days; assay type: organism-based; details: in vivo, po, 336 h, dose 50-100 mg/kg, time 14 day; in short: as §2
[5] = Permeability across apical to basolateral side in human Caco-2 cells assessed as […] yellow leakage at 10 uM incubated for 2 hrs LC-MS/MS analysis; assay type: ADME, cell-based; details: caco-2, 2 h
In short: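 Caco-2 monolayers, apical to basolateral direction. Plates preincubated 30 min at 37 °C, then exposed to 10 µM compound for 2 h at 37 °C without shaking. Donor and receiver samples were quenched, centrifuged and measured by LC/MS/MS, in duplicate. Papp calculated from receiver concentration, area and time. Monolayer integrity checked by TEER and by Lucifer yellow leakage (30 min, 37 °C, ex 485/em 530 nm).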

COc1ccc2cc(C(=O)NCCN(C)C)oc2c1.CS(=O)(=O)O
IC50 (Cytochrome P450 1A2): > 10 µM
AUC(0-t) [1]: 278 ng·h/mL
Activity [2]: Non-Toxic
IC50 (Cytochrome P450 3A4): > 10 µM
Activity [3]: Non-Toxic
Activity [4]: Non-Toxic
Activity [5]: 0.158%
